M18AAP inhibitor: blocks P. falciparum M18 aspartyl aminopeptidase; recombinant PfM18AAP, H-Glu-NHMec fluorogenic cleavage; 1.2% of 290,000 active; AID 1822; inhibition, % at 7.35 µM;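 active = inhibition above the campaign mean inhibition over all tested compounds plus 3 SD, cut at about 28% in these data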;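 note: 0% = plate median of test compound wells and 100% = 2 mM ZnCl2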
HDAC3 inh: inhibitors of human histone deacetylase 3. O15379. recombinant HDAC3, fluorogenic peptide/trypsin coupled, fluorescence. inhibition, % at 8.3 µM. 0.15% of 320,000 active; in the data active = inhibition above about 26%, passing the limit was not always enough
Target sequence (O15379 whole entry, looked up): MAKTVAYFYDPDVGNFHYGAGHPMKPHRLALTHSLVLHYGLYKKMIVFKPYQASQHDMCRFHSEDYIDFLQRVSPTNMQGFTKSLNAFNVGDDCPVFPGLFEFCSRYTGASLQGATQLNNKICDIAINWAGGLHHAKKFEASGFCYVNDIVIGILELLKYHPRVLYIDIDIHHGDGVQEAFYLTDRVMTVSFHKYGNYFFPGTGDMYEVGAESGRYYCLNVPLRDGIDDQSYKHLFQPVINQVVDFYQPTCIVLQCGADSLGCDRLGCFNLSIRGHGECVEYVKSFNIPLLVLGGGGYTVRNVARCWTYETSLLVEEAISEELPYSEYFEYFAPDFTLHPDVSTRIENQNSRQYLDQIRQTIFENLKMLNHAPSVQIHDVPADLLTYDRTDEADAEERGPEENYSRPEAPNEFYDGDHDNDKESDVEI
SENP1 FRET inh: inhibitors of human SENP1 SUMO protease catalytic domain; recombinant SENP1 catalytic domain, CyPet-SUMO1-YPet FRET cleavage; inhibition, % at 10 µM; 0.21% of 360,000 active;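 active = inhibition at least 30% at 10 µM, raw YFP signal under a set limit, fluorescence ratio 0.5 to 1.5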;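 note: 0% = enzyme with DMSO and 100% = no enzyme wells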
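material = recombinant human SENP1 catalytic domain, His6-tagged | quantity = 20 pM enzyme | reagent = 25 nM SUMO1 FRET substrate | compound dosing = 10 µM single point, 0.5% DMSO | timing = 50 min enzyme reaction, room temperature, light-protected | detection = FRET, CFP and YFP emission | control set = no-enzyme low, enzyme-DMSO high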
FXN GAA850 act: frataxin GAA850 promoter activation; activation, % at 6 µM; HEK293 lucGAA850 FXN promoter luciferase reporter, 24 h; percent of 10 µM SAHA response; 0.56% of 360,000 active;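 active = activation above the average of all compounds screened plus 3 SD, cutoff fixed separately per campaign, cut at about 7.5% in these data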;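 note: 0% = DMSO wells and 100% = 10 µM SAHA wells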
AHR activator: human AHR activation; P35869; AHR-responsive luciferase reporter cells, luminescence; activation, % at 5 µM; 2.5% of 320,000 active; AID 2796; in the data active = activation above about 47%;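 note: 0% = vehicle wells and 100% = reference agonist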
Fh CTSL1 inh: cathepsin L1 inhibition, PFM18AAP counter-screen. recombinant F. hepatica cathepsin L1, Z-Leu-Arg-MCA fluorescence. inhibition, % at 5.96 µM. 0.49% of 300,000 active. AID 1906;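 active = inhibition above the mean of all tested compounds plus 3 SD, set per screening campaign, cut at about 17% in these data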;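 note: 0% = plate median of test compound wells and 100% = 1 µM Z-Phe-Ala-diazomethylketone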
* marks the source's active call; other numbers are inactive results; nt = no result shown. Shown are actives, neighbours in structure and some others; about 4.2% of the full set was active somewhere.

SMILES	M18AAP inhibitor	HDAC3 inh	SENP1 FRET inh	FXN GAA850 act	AHR activator	Fh CTSL1 inh
C#CCNC(=O)C[C@@H]1C[C@@]2(C(=O)OCC)CCCC=C2N(Cc2ccccc2)C1=O	nt	nt	2	nt	nt	nt
O=S1(=O)C[C@H](N2CCN(CCO)CC2)[C@@H](COCc2ccccc2)N1	nt	nt	-4	nt	nt	nt
O=C/C(=C\Nc1ccc(Cl)cn1)c1nc2cc(Cl)ccc2o1	-6	-1	-17	1	51*	-5
COc1cc(C(CC(=O)Nc2ccc(Cl)cn2)N2Cc3ccccc3C2=O)cc(OC)c1OC (stereo unspecified)	9	-1	1	1	10	0
COc1cccc(Nc2nc(C(N)COCc3ccccc3)cs2)n1 (stereo unspecified)	nt	nt	-2	4	nt	nt
COc1ccccc1NS(=O)(=O)c1cc(N)ccc1N1CCCCC1	4	10	2	1	-1	6
CSc1ccc(/C=C/c2cc(=O)c3ccccc3[nH]2)cc1	-10	-12	-76	5	56*	4
COCC(=O)Nc1ccc(OCc2ccccc2)cc1	-15	-6	2	4	2	-3
Nc1ccc(N)c(C(=O)O)c1	nt	2	38*	2	2	-1
CCOc1ccccc1NC(=O)c1ccc(Cl)c(NC(=O)CC(c2ccccc2)c2ccccc2)c1	-7	4	2	1	80*	-1
O=C/C(=C\Nc1ccc(Cl)cn1)c1nc2ccccc2o1	-3	1	-45	0	36	-2
CC(C)(C)c1ccc(C(=O)Nc2ccccc2Cl)cc1	0	9	2	3	10	-1
CNc1cnc(-c2ccc(F)c(F)c2F)cn1	nt	nt	-1	6	nt	nt
Cc1ccccc1-c1coc2cc(O)ccc2c1=O	-5	-20	-1	1	7	23*
CCOc1ccccc1NC(=O)c1cccc(NC(=O)CC(c2ccccc2)c2ccccc2)c1	2	1	0	-5	-4	18*
Cc1ccc2nc(-c3ccc(SCC(=O)N4CCc5ccccc54)nc3)[nH]c2c1	0	0	4	7	59*	5
CCOc1ccc2nc(SCC(=O)c3ccc(Cl)s3)sc2c1	-2	6	6	3	5	0
CCC(C)(C)n1nnnc1C(c1cc2cc(C)ccc2[nH]c1=O)N1CCCC1 (stereo unspecified)	10	0	-14	10.0*	10	-2
O=C(OCC(=O)N1CCCC1=O)C1CCN(S(=O)(=O)c2c(Cl)cccc2Cl)CC1	-14	6	1	1	1	0
O=C(N/N=C/C(Br)=C/c1ccccc1)C(O)c1ccccc1 (stereo unspecified)	13	10	0	6	8	7
Cc1nn(-c2ccccc2)c2c1C(c1ccc(O)c(O)c1)N1C(=N2)C(Nc2ccccc2)=Nc2ccccc21 (stereo unspecified)	34*	4	6	-1	0	38*
Cc1ccccc1NC(=O)C(Cl)=C(Cl)Cl	-8	-3	0	-3	4	0
CCOC(=O)c1oc2c(c1C)C(=O)CCC2	4	0	3	-1	-1	6
CCNc1nc(NCC)nc(Oc2ccc(OCC)nn2)n1	0	3	2	3	0	0
O=C(Nc1ccc2c(c1)OCCO2)C(c1ccccc1)n1c(=O)c(-c2cc3ccccc3[nH]2)nc2ccccc21 (stereo unspecified)	nt	nt	-18	nt	nt	nt
SMILES	M18AAP inhibitor	HDAC3 inh	SENP1 FRET inh	FXN GAA850 act	AHR activator	Fh CTSL1 inh
CC(=O)c1ccc(C(=O)Nc2ccc3c(c2)C(=O)NC3=O)cc1	14	0	-1	0	-4	4
FC(F)Oc1ccc(-c2csc(=Nc3cccnc3)n2CC2CCCO2)cc1 (stereo unspecified)	-13	-3	0	-1	48*	-2
COc1ccc(NC(=O)c2sc(SCc3ccccc3)nc2N)cc1	-4	4	-2	0	48*	5
CCOc1ccccc1NC(=O)c1cccc(NC(=O)C2CCCC2)c1	-8	-4	1	-2	60*	0
O=c1[nH]cc(S(=O)(=O)Nc2ccc3c(c2)OCO3)c(=O)[nH]1	nt	-1	3	-1	1	-3
CS(=O)(=O)C1=NSC2=NC(=O)/C(=C\c3ccc(OC(=O)c4ccco4)cc3)C(=N)N21	1	35*	nt	nt	-2	-4
Cc1cccc(OCC(=O)NC(=S)NNC(=O)c2ccncc2)c1	45*	3	0	0	0	-6
C[C@H](CO)N1C[C@H](C)[C@@H](CN(C)Cc2ccc(C(=O)O)cc2)Oc2ncc(Br)cc2C1=O	nt	nt	-1	-1	nt	nt
Cc1ccc(OCCNCc2ccccc2)c(C)c1	0	-6	0	1	-3	2
COc1cc(CNCCc2ccc(S(N)(=O)=O)cc2)ccc1OCC(=O)NC(C)(C)C	-4	-1	1	1	49*	0
Cc1cccc(NC(=O)CSCC(=O)Nc2ccccc2N2CCCCC2)c1	nt	16	-1	6	5	-1
Cc1cc(C)cc(Oc2coc3cc(O)ccc3c2=O)c1	3	-21	-3	2	2	17*
COC(=O)c1ccc(NC(=O)C(=O)NCC2CCCO2)cc1 (stereo unspecified)	4	1	1	4	5	17*
CC(=C/c1ccccc1)/C=N/NC(=O)c1ccc2nc[nH]c2c1	8	-3	0	4	6	-3
CC1CCN(c2nc3nonc3nc2Nc2ccc(F)cc2)CC1	3	1	0	0	50*	-12
COc1ccc(C(=O)NCCSc2ccccc2)cc1	-2	3	-1	0	6	-3
CSc1nc2[nH]c3c(c2c2ncnn12)CCCC3	1	-2	-2	2	47*	-1
COC(=O)C(C)(C)ONC(=O)Nc1ccc(C)cc1	-4	nt	3	3	1	-3
CCOCC(=O)Nc1cc(C(=O)Nc2ccc(F)cc2)ccc1Cl	4	3	nt	nt	63*	0
Cc1ccc(O)c(NC(=O)c2onc(C)c2Cl)c1	9	-1	3	5	72*	-5
Cc1ccc(-c2cn3cccnc3n2)cc1NC(=O)c1c(-c2ccccc2Cl)noc1C	6	-174	-8	-5	48*	2
CC(NC(=O)c1ccc(Br)o1)C1CCCO1 (stereo unspecified)	2	-5	-4	1	-1	3
Cc1onc(-c2ccccc2Cl)c1C(=O)Nc1ncn[nH]1	54*	4	2	-1	-4	-1
CCc1ccc(C(=O)Cc2cc3cccc(OC)c3oc2=O)cc1	1	-7	1	4	-1	0
O=C(c1cccs1)N1C[C@@H](n2cc(C3CC3)nn2)[C@H](O)C[C@@H]1c1ccc(Cl)cc1	nt	nt	0	1	nt	nt
O=C(N/N=C/C(Br)=C/c1ccccc1)c1ccncc1	4	8	1	5	15	7

Screening results as filed in PubChem BioAssay.
